{
  "source": "ChEMBL document CHEMBL1124947",
  "about": "“Cationic antiprotozoal drugs. Trypanocidal activity of 2-(4'-formylphenyl)imidazo[1,2-a]pyridinium guanylhydrazones and related derivatives of quaternary heteroaromatic compounds” (J Med Chem, 1990)",
  "key": {"Mus musculus [1]": {"system": "Mus musculus", "assay": "Trypanocidal Activity at I.C.E. value 0.27 when administered perorally.", "format": "functional"}, "Mus musculus [2]": {"system": "Mus musculus", "assay": "Trypanocidal Activity at I.C.E. value 0.92 when administered subcutaneously.", "format": "functional", "procedure,_shortened": "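Mice, in groups of five per dose, were given a standard inoculum of blood-stage T. rhodesiense that is lethal to all untreated controls, then dosed subcutaneously. Usually 11 dose levels were used (2^n × 0.42 mg/kg).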"}},
  "data": [
    {"smiles": "Br.CCCSc1ccc2n(c1)cc(-c1ccc(/C=N/NC(=N)N)cc1)[n+]2C.[Br-]", "values": [
      {"measurement": "CD50", "setting": "Mus musculus [1]", "value": 26, "unit": "mg/kg"},
      {"measurement": "CD50", "setting": "Mus musculus [2]", "value": 0.2, "unit": "mg/kg"}
    ]}
  ]
}
